Measurements as given in PMC12169410 (Epilepsia, 2025).
Several values for one entry are separate records, joined by “and”; a condition that tells them apart may be missing. Equal entries are not always repeated.

What was measured:
Type in all cases: in vivo
[1] = tested on: amygdala kindled Wistar rats; experiment: Amygdala kindled rat seizure model; conditions: 16 mg/kg orally, 60 min prior to stimulation
Procedure, shortened: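 Male Wistar rats had electrodes implanted under isoflurane with carprofen (5 mg/kg s.c.). Each treatment ran over 2 days with a 2-day washout. Day 1: oral vehicle (0.5% methylcellulose), then stimulation 60 or 120 min later. […] Seizures were scored on the Racine scale (0–5), and amygdala and cortical EEG afterdischarge duration was analysed off-line. Statistics: Wilcoxon test (severity) and paired t test (afterdischarge) vs baseline.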

CF‐1 mice = experiment: Mouse fixed-speed rotarod test of minimal motor impairment; conditions: 1 mg/kg i.p.
Procedure, shortened: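 Mice were tested on a fixed-speed rotarod at 6 rpm immediately before 6 Hz stimulation at 32 or 44 mA. A mouse falling off 3 times within 1 min was scored impaired. The experimenter was blinded to treatment.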

[2] = tested on: CF‐1 mice, 6 Hz psychomotor seizure; experiment: Mouse 6 Hz seizure test; conditions: 1 mg/kg i.p., 0.25 h pretreatment
[3] = tested on: Genetic Absence Epilepsy Rat from Strasbourg (GAERS); experiment: GAERS model, spontaneous spike-and-wave discharges; conditions: 3 mg/kg oral; discharges increased progressively afterwards
Procedure, shortened: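 Adult male GAERS rats (4–8 months) had frontal and parietal cortical EEG recorded while freely moving. […] SWDs were counted over a 20-min baseline (−25 to −5 min) and in 20-min epochs from 10 to 130 min post-dose. Analysis: mixed-model repeated-measures ANOVA with Dunnett vs vehicle; ED50 from a variable-slope curve fit of overall rate as % baseline.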

CN1C(=O)CN=C(c2ccccc2)c2cc(Cl)ccc21 [Diazepam]
Change in mean afterdischarge duration in the amygdala vs baseline [1]: −69%
Change in mean afterdischarge duration in the cortex vs baseline [1]: −75%
Change in mean seizure severity score (Racine scale) vs baseline [1]: −3.7
Rotarod impairment (mice impaired/tested), 32 mA group (CF‐1 mice; immediately prior to 6 Hz 32 mA stimulation): 0/10
Rotarod impairment (mice impaired/tested), 44 mA group (CF‐1 mice; immediately prior to 6 Hz 44 mA stimulation): 0/10
Seizure protection 32 mA (mice protected/tested) ([2]; 32 mA): 10/10
Seizure protection 44 mA (mice protected/tested) ([2]; 44 mA): 3 of 10 and 3/10
Effect on SWDs in the first epoch (10–30 min) [3]: rapid and almost complete elimination of SWDs
